procasp3 activ = activators of human procaspase-3. P42574. recombinant procaspase-3 D3A, Ac-DEVD-pNA absorbance 405 nm. activation, % at 8.5 µM. actives 0.11% (n = 330,000). AID 463141;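 active = activation above the mean of all tested compounds plus 3 SD, cut at about 21% in these data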
Target sequence (P42574 whole entry D9A/D28A/D175A): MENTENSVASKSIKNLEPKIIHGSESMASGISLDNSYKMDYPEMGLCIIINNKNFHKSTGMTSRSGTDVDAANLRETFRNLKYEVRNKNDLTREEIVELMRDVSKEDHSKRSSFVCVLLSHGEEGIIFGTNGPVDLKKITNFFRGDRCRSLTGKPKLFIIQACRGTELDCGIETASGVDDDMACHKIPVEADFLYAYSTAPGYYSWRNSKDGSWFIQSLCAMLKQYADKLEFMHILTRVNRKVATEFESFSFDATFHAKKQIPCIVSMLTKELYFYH
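assay system = Procaspase-3 D3A mutant | signal = absorbance at 405 nm, 0 and 120 min | times = 1 h preincubation plus 2 h reaction at 25 °C | repeats = single replicate | read-out = % activation between DMSO and enzyme-spiked controls | medium = Zinc-free HEPES saline buffer with Triton X-100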
proCasp7 act = activates human procaspase-7, counter-screen for procaspase-3 activators; AID 463210; recombinant procaspase-7, Ac-DEVD-pNA absorbance 405 nm; D23A/D198A/D206A triple mutant, cannot self-cleave; scale: DMSO 0, 5 µM enzyme 100; activation, % at 8.5 µM; actives 0.093% (n = 330,000); P55210;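 active = percent activation above the screen-wide mean plus 3 SD, cut at about 25% in these data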
Target sequence (P55210 whole entry D23A/D198A/D206A): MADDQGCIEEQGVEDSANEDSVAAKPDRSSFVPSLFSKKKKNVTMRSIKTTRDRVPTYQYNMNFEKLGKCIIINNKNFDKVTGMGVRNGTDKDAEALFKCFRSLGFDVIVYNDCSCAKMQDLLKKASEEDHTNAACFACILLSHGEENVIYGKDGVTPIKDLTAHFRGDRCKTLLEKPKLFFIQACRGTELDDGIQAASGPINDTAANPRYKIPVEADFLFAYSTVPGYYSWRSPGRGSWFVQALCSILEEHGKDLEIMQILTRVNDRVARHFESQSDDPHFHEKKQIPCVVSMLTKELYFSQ
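Replicates: singlicate. Assay system: Procaspase-7 triple mutant (PC-7 D3A). Signal: 405 nm absorbance of p-nitroaniline. Times: 1 h preincubation, 2 h reaction. Buffer or medium: Zinc-free HEPES pH 7.4 with 300 mM NaCl, 0.01% Triton X-100. Also added: DEVD-pNA substrate. Benchmarks: DMSO wells as 0%, DMSO with 5 µM added PC-7 as 100%.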
CHT inh = inhibits the human high affinity choline transporter. CHT-expressing cells, membrane potential dye, choline response; stronger effect = lower value. B-score at 10 µM. actives 0.86% (n = 310,000);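 active = B-score over 3 SD under the library average, and starting fluorescence ratio not unusually high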;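 note: choline stimulus applied at its EC90 after an EC20 pre-addition; B-score computed on integrated fluorescence ratio after choline addition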
CHT allo act = allosteric activators of human choline transporter CHT. AID 488977. Q9GZV3. actives 0.49% (n = 310,000). CHT-expressing cells, membrane potential dye, choline EC20; stronger effect = higher value; LV-AA mutant CHT in HEK293 cells. B-score at 10 µM;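 active = initial fluorescence not abnormally high and integrated response B-score, plate-corrected, over 3 SD above library mean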
CHT inh conf = human CHT inhibition, confirmatory screen; shares compounds with CHT inh; CHT-expressing cells, choline membrane potential dye; LV-to-AA substituted CHT, HEK293 cells; CHT activity remaining % of control (stronger effect = lower value), % at 10 µM; actives 70% (n = 2,400); AID 493221;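 active = choline transporter activity left, mean of duplicates at 10 µM, below buffer-only control mean minus 3 SD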;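 note: depolarization triggered by choline at its EC90 following an EC20 pre-addition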
HEK293 MPD ctr = activity in parental HEK293 cells lacking CHT; shares compounds with CHT inh; membrane potential dye, choline response; active = decrease or increase beyond buffer ±3SD; membrane potential ratio readout (active if shifted either direction beyond buffer ±3SD; no single direction) at 10 µM; actives 4% (n = 2,400); AID 493222;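 note: parental cells lack the transporter so any hit is non-specific; ratio is peak minus trough fluorescence over baseline after EC90 choline challenge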
Numbers stand for hits; – = inactive; · = no result shown. A selection: hits, their analogues and other compounds. The true share with any hit is near 1.3%.

SMILES	procasp3 activ	proCasp7 act	CHT inh	CHT allo act	CHT inh conf	HEK293 MPD ctr
Cc1cc(C)n2nc(SCc3cccc(S(=O)(=O)N(C)C)c3)nc2n1	–	–	-5.3	–	68%	–
CCc1cccc(NC(=O)c2cccc(S(=O)(=O)N3CCN(C)CC3)c2)c1	–	–	–	–	·	·
COc1ccc(-c2noc(CCC(=O)N3CCN(c4ccccc4Br)CC3)n2)cc1	–	–	·	·	·	·
COc1ccc(C)c(-n2c(=O)n(Cc3ccccc3)c(=O)c3[nH]cnc32)c1	–	–	–	–	·	·
O=C(C1=C[C@@H](c2ccc(Br)cc2)C[C@@H](OCCCCO)O1)N1CCOCC1	–	–	–	–	·	·
CCC1(c2ccc(F)cc2)NC(=O)N(CC(=O)Nc2cccnc2Cl)C1=O (stereo unspecified)	–	–	–	–	·	·
CC1C/C(=N/NC(=O)c2cccc(F)c2)c2ccc(O)cc2C1 (stereo unspecified)	–	–	–	–	·	·
O=C(Nc1ccccc1C(=O)NCCCn1ccnc1)c1ccccc1	–	–	-10	–	13%	–
CCn1c(SCC(=O)N2CCCc3ccccc32)nc2ccccc2c1=O	–	–	-6.1	–	–	–
CC(=O)Nc1cccc(C(=O)OC(C)C(=O)Nc2ccc(S(=O)(=O)N3CCCC3)cc2)c1 (stereo unspecified)	–	–	-6.91	–	63.3%	–
CCOc1cc(/C=C/C(=O)N(CC)CC(=O)NCc2cccs2)cc(Cl)c1OC	–	–	–	–	·	·
CCN(CC)c1ccc(C=Nc2ccc(OC)c(S(=O)(=O)N3CCOCC3)c2)c(O)c1	–	–	·	·	·	·
C[C@H](CO)N1C[C@H](C)[C@@H](CN(C)S(=O)(=O)c2cn(C)cn2)Oc2ccc(NC(=O)Cc3ccccc3)cc2C1=O	–	–	·	·	·	·
O=C1C[C@H]2[C@H](CO)[C@@H](OC(=O)c3ccc(-c4ccccc4)cc3)C[C@H]2O1	–	–	-5.8	–	64%	–
Cc1ccc(C(=O)Sc2cccccc2=O)cc1	–	–	–	–	·	·
CCc1ccc(N=c2c([N+](=O)[O-])nn(-c3ccc4c(c3)OCCO4)n2O)cc1	–	–	-6.3	–	69%	–
N#CCCn1cc(/C=C2\NC(=S)N(c3ccccc3)C2=O)c(-c2ccc(F)cc2)n1	–	–	-6.8	–	60%	–
CCCOc1ccc(/C=C2/C(=O)ON=C2C)cc1OCC	–	–	–	–	·	·
CN(CCc1ccccc1)C(=O)c1cccc(NC(=O)Cc2cccc([N+](=O)[O-])c2)c1	–	–	·	·	·	·
Cc1noc(C)c1COC(=O)c1ccc(F)c(S(=O)(=O)N2CCCCC2)c1	–	–	-5	–	69%	–
COc1cc(C=Nc2cccc(C)c2)c(O)c([N+](=O)[O-])c1	–	–	-6.91	–	68.0%	–
Cc1cccc(C(=O)NNC2=C(C(=O)C(F)(F)F)CCC2)c1O	–	–	-7.9	–	37%	–
CCCc1cc(C(=O)NNC(=S)NC(C)c2ccccc2)cs1 (stereo unspecified)	–	–	-6.2	–	18%	–
Cc1nc2cc(Cl)ccc2c(=O)n1Cc1ccncc1	–	–	–	–	·	·
FC(F)(F)c1nc(Oc2ccccc2)c2ccccc2n1	–	–	–	–	·	·
SMILES	procasp3 activ	proCasp7 act	CHT inh	CHT allo act	CHT inh conf	HEK293 MPD ctr
COc1ccc(C(C(=O)NC2CCCCC2)N(CC2CCCO2)C(=O)C2COc3ccccc3O2)cc1OC (stereo unspecified)	–	–	-5.9	–	–	–
CCCCCCc1cc2cc(S(=O)(=O)c3ccc(Cl)cc3)c(=O)oc2cc1O	–	–	–	–	·	·
CCOc1ncccc1C(=O)NNC(=O)CSc1ccc(Cl)cc1	–	–	·	·	·	·
COc1ccc(CC(=O)Nc2cccc(S(=O)(=O)N3CCCCCC3)c2)cc1OC	–	–	–	–	·	·
COc1ccc(CCNC(=O)C(C)c2ccc([N+](=O)[O-])cc2)cc1 (stereo unspecified)	–	–	-5.46	–	–	–
CC1CC(C)CN(C(=O)COc2ccc([N+](=O)[O-])cc2Cl)C1 (stereo unspecified)	–	–	-6.1	–	–	–
O=C(c1ccc(COc2ccccc2[N+](=O)[O-])o1)N1CCCCC1	–	–	–	–	·	·
O=C(CN1CCC(NC(=O)c2ccccc2F)CC1)Nc1ccc2c(c1)OCCO2	–	–	-5.02	–	–	–
Cn1nc(C(=O)NNC(=O)C(CCC(N)=O)NS(=O)(=O)c2ccc(Cl)cc2)c2ccccc2c1=O (stereo unspecified)	–	–	·	·	·	·
O=C(NC1CCCCC1)C(c1ccc2ncccc2c1)N(Cc1ccc2c(c1)OCO2)C(=O)c1cccs1 (stereo unspecified)	–	–	-10	–	25%	–
CSCCCNC(=O)c1ccc(OC2CCN(CCc3ccccc3)CC2)cc1	–	–	-5.99	–	51.4%	4.83
CCOc1ccc(C(=O)NCC(=O)OCc2nnc(-c3ccccc3)o2)cc1OCC	–	–	·	·	·	·
Cc1nc(=S)c2ccccc2[nH]1	–	–	–	–	·	·
COc1ccccc1OCCCOc1ccc(/C=C2\SC(=O)NC2=O)cc1OC	–	–	–	–	·	·
Cc1cccc(Nc2cc(C)c3c(O)cccc3n2)c1C	–	–	–	–	·	·
CCC1CCCCN1CCCNC(=O)c1ccc2c(c1)c(C)c(C)n2C (stereo unspecified)	–	–	-5.7	–	35%	–
Cc1onc(-c2ccccc2Cl)c1C(=O)Oc1cccc2cccnc12	–	–	-5.5	–	–	–
CCCOc1ccc2ccccc2c1/C=C1\SC(=O)NC1=O	–	–	-6.39	–	–	–
N#Cc1ccccc1S(=O)(=O)N1CCNS(=O)(=O)c2ccccc21	–	–	·	·	·	·
Cc1ccc(C(C(=O)NCC2CCCO2)N(C(=O)c2snc(C(N)=O)c2N)c2ccc(C)c(C)c2)o1 (stereo unspecified)	–	–	–	–	·	·
CCN(CC)CC(O)COC(c1ccccc1)c1ccccc1 (stereo unspecified)	–	–	–	–	·	·
COc1ccc2ncc(S(=O)(=O)c3ccccc3)c(N3CCC4(CC3)OCCO4)c2c1	–	–	-5.9	–	52%	–
Oc1c(Br)cc(Br)cc1C=Nc1ccc2c(c1)OCCO2	–	–	-5.3	–	–	–
O=S(=O)(Nc1nc2ccccc2nc1Nc1cccc(S(=O)(=O)N2CCCCC2)c1)c1ccccc1	–	–	-7.4	–	53%	–
